These results are taken from ChEMBL document CHEMBL2069294, “Synthesis and evaluation of hybrid drugs for a potential HIV/AIDS-malaria combination therapy” (Bioorg Med Chem, 2012).

Calls of active or inactive are those of the source. The calls are words filed in the database; no cut-off is given here.

The subject of series [1] is Human immunodeficiency virus 1. Nature of the series: Antiviral activity against HIV1 NL43 infected din human MT4 cells pre-incubated in presence of compound for 48 hrs followed by TZM cells infection with compound treated virus supernatant by X-gal staining based microscopy. Conditions: Human immunodeficiency virus 1, NL43, TZM. It counts as functional, organism-based. Put shortly:
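MT4 co-culture with NL43 HIV-1 preincubated 4 h at 37 °C, then compounds in DMSO added at six concentrations for 48 h; cell-free supernatant used to infect TZM cells in triplicate; after 2 days cells fixed (acetone/ethanol), X-Gal stained 2–4 h, blue cells counted; uninfected and untreated-infected wells set as 100% and 0% activity.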

The test system of series [2] is Plasma. Nature of the series: Drug metabolism in C57/BL6 mouse plasma assessed as azidothymidine level at 20 mg/kg, po dissolved in 10% DMSO. Format: ADME, organism-based. Set-up: dose 20 mg/kg, route oral. Conditions: in vivo. Put shortly:
(§1)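 Male C57/BL6 mice given 20 mg/kg by oral gavage (200 µl) in 10% DMSO (resuspended precipitate) or Pheroid vesicles; tail blood at 30–480 min (DMSO) or 10–420 min (Pheroid), plasma separated; parent, AZT and DHA quantified by LC–MS/MS after acetonitrile extraction with deoxythymidine internal standard, calibration in plasma.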

Series [3] in a line: Drug metabolism in C57/BL6 mouse liver microsomes measured after 15 mins. It counts as ADME, Microsome. Conditions: read-out: Drug metabolism. Put shortly:
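Compound at 1 µM final incubated at 37 °C with mouse liver microsomes (0.2 mg/ml protein) in phosphate buffer pH 7.4; started with 1 mM NADPH; aliquots at 0, 15, 30, 45 min quenched in cold acetonitrile; parent remaining (% of time zero) and released AZT/DHA measured by LC–MS/MS.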
(Microsomes from liver hold many membrane-bound enzymes, among them those of drug oxidation.)

Series [4] deals with Plasma. Nature of the series: Drug metabolism in C57/BL6 mouse plasma assessed as azidothymidine level at 20 mg/kg, po dissolved in Pheroid formulation. Format: ADME, organism-based. Also noted: dose 20 mg/kg, route oral. Conditions: in vivo. Put shortly: as §1
The nature of series [5]: Prodrug release in buffer assessed as dihydroartemisinin level. It counts as physicochemical.
Series [6] in a line: Selectivity index, ratio of CC50 for human HeLa cells to IC50 for Plasmodium falciparum Dd2 ring stage cells. Format: functional. Put shortly:
(§2)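 Ratio of HeLa MTT CC50 to Malstat IC50 against the stated P. falciparum strain (ring-stage, triplicate, 1% parasitemia).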

The test system of series [7] is Blood. Nature of the series: Drug metabolism in C57/BL6 mouse blood assessed as azidothymidine level at 20 mg/kg, po dissolved in 10% DMSO. It counts as ADME, organism-based. Set-up: dose 20 mg/kg, route oral. Conditions: in vivo. Put shortly:
as §1

For series [8], the system named is Plasma. Description: Drug metabolism in C57/BL6 mouse plasma assessed as dihydroartemisinin level at 20 mg/kg, po dissolved in 10% DMSO. Also noted: dose 20 mg/kg, route oral. It counts as ADME, organism-based. Conditions: in vivo. Put shortly:
as §1

Series [9] is described as follows: Cmax in C57/BL6 mouse plasma at 20 mg/kg, po dissolved in Pheroid formulation. Format: ADME, organism-based. Also noted: dose 20 mg/kg, route oral. An outline of the steps:
as §1

The subject of series [10] is Blood. Description: Drug metabolism in C57/BL6 mouse blood assessed as azidothymidine level at 20 mg/kg, po dissolved in Pheroid formulation. Conditions: in vivo. Format: ADME, organism-based. Set-up: dose 20 mg/kg, route oral. An outline of the steps:
as §1

Series [11] has as its system Plasmodium falciparum. Description: Antiplasmodial activity against drug resistant Plasmodium falciparum Dd2 ring stage cells assessed as reduction parasitemia by Malstat assay. Format: functional, organism-based.
Series [12] has as its system Blood. Description: Drug metabolism in C57/BL6 mouse blood assessed as dihydroartemisinin level at 20 mg/kg, po dissolved in 10% DMSO. Conditions: in vivo. Format: ADME, organism-based. Also noted: dose 20 mg/kg, route oral. An outline of the steps: as §1
A short description of series [13]: Selectivity index, ratio of CC50 for human HeLa cells to IC50 for VSV-G pseudotyped HIV1 lentiviral particles. It counts as functional. An outline of the steps: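 Ratio of HeLa MTT CC50 to IC50 in the 48 h VSV-G-pseudotyped HIV-1 reporter assay in HeLa cells.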
For series [14], the system named is HeLa. Nature of the series: Cytotoxicity against human HeLa cells by MTT assay. It counts as cell-based. An outline of the steps:
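MTT reduction assay on HeLa cells (DMEM, 10% heat-inactivated FCS) with serial dilutions; CC50 taken as concentration giving 50% growth inhibition, ± SEM.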
(In general: Formazan colour is commonly taken as a measure of viable cells.)

Series [15] has as its system Plasmodium falciparum. Nature of the series: Antiplasmodial activity against Plasmodium falciparum 3D7 ring stage cells assessed as reduction parasitemia by Malstat assay. It counts as functional, organism-based. Conditions: Plasmodium falciparum, 3D7; read-out: IC50.
Series [16] deals with Plasma. Nature of the series: Drug metabolism in C57/BL6 mouse plasma assessed as dihydroartemisinin level at 20 mg/kg, po dissolved in Pheroid formulation. Format: ADME, organism-based. Also noted: dose 20 mg/kg, route oral. Conditions: in vivo. An outline of the steps:
as §1

Series [17] concerns Plasmodium falciparum. Description: Antiplasmodial activity against Plasmodium falciparum NF54 assessed as reduction in stage IV and V gametocyte formation at IC50 level incubated for 48 hrs measured 7 days post compound wash by Giemsa staining. Format: functional, organism-based.
The nature of series [18]: Prodrug release in buffer assessed as azidothymidine level. Format: physicochemical.
Series [19] relates to Mus musculus. Nature of the series: Toxicity in Plasmodium […] N infected in C57/BL6 mouse assessed as parasitemia at 20 mg/kg, po dosed 30 mins post parasite infection and same dose repeated on days 1, 2 and 3 post infection measured on parasitemia day 2 to 7. It counts as organism-based. Set-up: dose 20 mg/kg, route oral. Conditions: in vivo, 0.5 h. An outline of the steps:
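Infected mice dosed orally at 20 mg/kg on days 0–3 (first dose 30 min after intraperitoneal infection); death of treated infected mice before day 6 counted as toxic death; parasitemia followed on Giemsa smears to day 7.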

Series [20] has as its system Blood. Nature of the series: Drug metabolism in C57/BL6 mouse blood assessed as dihydroartemisinin level at 20 mg/kg, po dissolved in Pheroid formulation. Format: ADME, organism-based. Also noted: dose 20 mg/kg, route oral. Conditions: in vivo. Put shortly: as §1
Series [21] is described as follows: Selectivity index, ratio of CC50 for human HeLa cells to IC50 for Plasmodium falciparum 3D7 ring stage cells. Format: functional. An outline of the steps:
as §2

Series [22] concerns Human immunodeficiency virus 1. Nature of the series: Antiviral activity against VSV-G pseudotyped HIV1 lentiviral particles infected in human HeLa cells incubated for 48 hrs by spectrofluorometry. Conditions: Human immunodeficiency virus 1, HeLa, 48 h; read-out: IC50. It counts as functional, organism-based.

In the case of `Cc1cn([C@H]2C[C@H](N=[N+]=[N-])[C@@H](CO[C@H]3O[C@@H]4O[C@@]5(C)CC[C@H]6[C@H](C)CC[C@@H]([C@H]3C)[C@@]46OO5)O2)c(=O)[nH]c1=O`, the IC50 (in general, the concentration needed to halve the response being measured) was 486 nM in series [1]; 10 nM in [11]; over 100000 nM in series [14]; 30 nM in series [15]; 2860 nM in series [22]. The Drug metabolism result is “Not Active” in series [2]; “Active” in series [4]; “Not Active” in series [5]; “Active” in [7]; “Active” in series [8]; “Active” in series [10]. The Drug metabolism entry is listed as “Not Active” in series [12], “Active” in series [16], “Active” in [18] and “Not Active” in series [20]. Moreover, the metabolised at 0.25 h in series [3] was over 90%. The “Ratio CC50/IC50” value is over 10000 in [6], over 35 in series [13] and over 3333.3 in [21]. Besides, in series [9], the highest level (Cmax) was 40 ng/mL. Also, the inhibition entry in series [17] was “Active”. In addition, the Activity result in [19] is given as “Non-toxic”.
